Test results published in ChEMBL document CHEMBL1772954, “Antifungal, cytotoxic and SAR studies of a series of N-alkyl, N-aryl and N-alkylphenyl-1,4-pyrrolediones and related compounds” (Bioorg Med Chem, 2011).
Values after ≈ are worked out from the molar mass of the structure shown.

How the values were obtained:
Type in all cases: functional
[1] = system: Candida albicans; assay: Antifungal activity against Candida albicans ATCC 10213
Outline: (§1)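 CLSI M27-A3 broth microdilution in RPMI-1640 buffered to pH 7.0 with MOPS. Inoculum 1-5 × 10^3 CFU/mL. Compound twofold dilutions from 250 to 0.24 µg/ml, final DMSO <1%. Incubated at 35 °C in a moist, dark chamber and read at 48 h. MIC is the lowest concentration giving total growth inhibition. For MFC, 5 µL from clear wells was plated in duplicate on SDA; MFC is the lowest concentration with no growth.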

[2] = system: Candida tropicalis; assay: Antifungal activity against Candida tropicalis C 131 2000; outline: as §1
[3] = system: Saccharomyces cerevisiae; assay: Antifungal activity against Saccharomyces cerevisiae ATCC 9763; outline: as §1
[4] = system: Cryptococcus neoformans; assay: Antifungal activity against Cryptococcus neoformans ATCC 32264; outline: as §1
[5] = system: Aspergillus fumigatus; assay: Antifungal activity against Aspergillus fumigatus ATCC 26934
Outline: (§2)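 Broth microdilution per CLSI M38-A2 in RPMI-1640 with MOPS at pH 7.0. Inoculum 1-5 × 10^3 CFU/mL, with twofold compound dilutions spanning 250-0.24 µg/ml (final DMSO <1%). Plates incubated at 35 °C, moist and dark, and read when the control fungus had grown. MIC is total growth inhibition. MFC comes from subculturing clear wells in duplicate onto SDA.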

[6] = system: Aspergillus flavus; assay: Antifungal activity against Aspergillus flavus ATCC 9170; outline: as §2
[7] = system: Aspergillus niger; assay: Antifungal activity against Aspergillus niger ATCC 9029; outline: as §2
[8] = system: Nannizzia gypsea; assay: Antifungal activity against Microsporum gypseum C 115 2000
Outline: (§3)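 Dermatophytes tested by CLSI M38-A2 microdilution in MOPS-buffered RPMI-1640 at pH 7.0. Inoculum 1-5 × 10^3 CFU/mL; compounds 250 to 0.24 µg/ml in twofold steps, final DMSO <1%. Incubated at 28 °C in a moist, dark chamber and read according to control growth. MIC is the lowest concentration with complete inhibition. MFC is the lowest concentration with no growth after duplicate subculture on SDA.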

[9] = system: Trichophyton rubrum; assay: Antifungal activity against Trichophyton rubrum C 113 2000; outline: as §3
[10] = system: Trichophyton mentagrophytes; assay: Antifungal activity against Trichophyton mentagrophytes ATCC 9972; outline: as §3

Row | Compound | MIC [1] [µg/mL] | MIC [2] [µg/mL] | MIC [3] [µg/mL] | MIC [4] [µg/mL] | MIC [5] [µg/mL] | MIC [6] [µg/mL] | MIC [7] [µg/mL] | MIC [8] [µg/mL] | MIC [9] [µg/mL] | MIC [10] [µg/mL] | MFC [1] [µg/mL] | MFC [2] [µg/mL] | MFC [3] [µg/mL] | MFC [4] [µg/mL] | MFC [5] [µg/mL] | MFC [6] [µg/mL] | MFC [7] [µg/mL] | MFC [8] [µg/mL] | MFC [9] [µg/mL] | MFC [10] [µg/mL]
1 | CC1=C(C)C(=O)N(CCc2ccccc2)C1=O | > 250 | > 250 | > 250 | 250 (≈ 1090 µM) | > 250 | > 250 | > 250 | 250 (≈ 1090 µM) | 62.5 (≈ 273 µM) | 250 (≈ 1090 µM) | > 250 | > 250 | > 250 | > 250 | > 250 | > 250 | > 250 | > 250 | 250 (≈ 1090 µM) | > 250
2 | CC1=C(C)C(=O)N(CCCc2ccccc2)C1=O | > 250 | > 250 | > 250 | 125 (≈ 514 µM) | > 250 | > 250 | > 250 | 125 (≈ 514 µM) | 62.5 (≈ 257 µM) | 250 (≈ 1030 µM) | > 250 | > 250 | > 250 | 250 (≈ 1030 µM) | > 250 | > 250 | > 250 | 250 (≈ 1030 µM) | 250 (≈ 1030 µM) | > 250
3 | CC1=C(C)C(=O)N(CCCCc2ccccc2)C1=O | > 250 | > 250 | > 250 | > 250 | > 250 | > 250 | > 250 | 250 (≈ 972 µM) | 125 (≈ 486 µM) | 125 (≈ 486 µM) | > 250 | > 250 | > 250 | > 250 | > 250 | > 250 | > 250 | > 250 | 250 (≈ 972 µM) | > 250
4 | O=C1C(c2ccccc2)=C(c2ccccc2)C(=O)N1c1ccccc1 | > 250 | > 250 | > 250 | > 250 | > 250 | > 250 | > 250 | > 250 | > 250 | > 250 | > 250 | > 250 | > 250 | > 250 | > 250 | > 250 | > 250 | > 250 | > 250 | > 250
5 | O=C1C(c2ccccc2)=C(c2ccccc2)C(=O)N1CCc1ccccc1 | > 250 | > 250 | > 250 | > 250 | > 250 | > 250 | > 250 | > 250 | > 250 | > 250 | > 250 | > 250 | > 250 | > 250 | > 250 | > 250 | > 250 | > 250 | > 250 | > 250
6 | O=C(O)/C=C\C(=O)NCCCc1ccccc1 | – | > 250 | > 250 | > 250 | > 250 | > 250 | > 250 | 250 (≈ 1070 µM) | 250 (≈ 1070 µM) | > 250 | > 250 | > 250 | > 250 | > 250 | > 250 | > 250 | > 250 | > 250 | > 250 | > 250
7 | O=C(O)/C=C\C(=O)Nc1ccccc1 | – | > 250 | 125 (≈ 654 µM) | > 250 | > 250 | > 250 | > 250 | 125 (≈ 654 µM) | 62.5 (≈ 327 µM) | 250 (≈ 1310 µM) | > 250 | > 250 | > 250 | > 250 | > 250 | > 250 | > 250 | > 250 | 250 (≈ 1310 µM) | > 250
8 | O=C(O)/C=C\C(=O)NCc1ccccc1 | – | > 250 | 250 (≈ 1220 µM) | > 250 | > 250 | > 250 | > 250 | > 250 | > 250 | > 250 | > 250 | > 250 | > 250 | > 250 | > 250 | > 250 | > 250 | > 250 | > 250 | > 250
9 | CC1=C(C)C(=O)N(c2ccccc2)C1=O | > 250 | > 250 | > 250 | 125 (≈ 621 µM) | > 250 | > 250 | > 250 | 250 (≈ 1240 µM) | 62.5 (≈ 311 µM) | 125 (≈ 621 µM) | > 250 | > 250 | > 250 | 250 (≈ 1240 µM) | > 250 | > 250 | > 250 | > 250 | 125 (≈ 621 µM) | 250 (≈ 1240 µM)
10 | CN(C/C=C/C#CC(C)(C)C)Cc1cccc2ccccc12 [TERBINAFINE] | – | – | – | – | – | – | – | 0.03 (≈ 0.103 µM) | 0.01 (≈ 0.0343 µM) | 0.03 (≈ 0.103 µM) | – | – | – | – | – | – | – | 0.06 (≈ 0.206 µM) | 0.03 (≈ 0.103 µM) | 0.06 (≈ 0.206 µM)

Further lines, with some results ahead:

Row | MIC [1] [µg/mL] | MIC [2] [µg/mL] | MIC [3] [µg/mL] | MIC [4] [µg/mL] | MIC [5] [µg/mL] | MIC [6] [µg/mL] | MIC [7] [µg/mL] | MIC [8] [µg/mL] | MIC [9] [µg/mL] | MIC [10] [µg/mL] | Compound | MFC [1] [µg/mL] | MFC [2] [µg/mL] | MFC [3] [µg/mL] | MFC [4] [µg/mL] | MFC [5] [µg/mL] | MFC [6] [µg/mL] | MFC [7] [µg/mL] | MFC [8] [µg/mL] | MFC [9] [µg/mL] | MFC [10] [µg/mL]
11 | > 250 | > 250 | > 250 | > 250 | > 250 | > 250 | > 250 | > 250 | > 250 | > 250 | O=C1C(c2ccccc2)=C(c2ccccc2)C(=O)N1CCCc1ccccc1 | > 250 | > 250 | > 250 | > 250 | > 250 | > 250 | > 250 | > 250 | > 250 | > 250
12 | > 250 | > 250 | > 250 | > 250 | > 250 | > 250 | > 250 | > 250 | > 250 | > 250 | O=C1C(Cl)=C(Cl)C(=O)N1c1ccccc1 | > 250 | > 250 | > 250 | > 250 | > 250 | > 250 | > 250 | > 250 | > 250 | > 250
13 | 125 (≈ 581 µM) | 125 (≈ 581 µM) | 250 (≈ 1160 µM) | 125 (≈ 581 µM) | > 250 | > 250 | > 250 | 125 (≈ 581 µM) | 62.5 (≈ 290 µM) | 125 (≈ 581 µM) | CC1=C(C)C(=O)N(Cc2ccccc2)C1=O | > 250 | > 250 | > 250 | 250 (≈ 1160 µM) | > 250 | > 250 | > 250 | 250 (≈ 1160 µM) | 125 (≈ 581 µM) | 250 (≈ 1160 µM)
14 | > 250 | > 250 | > 250 | > 250 | > 250 | > 250 | > 250 | > 250 | > 250 | > 250 | O=C1C(c2ccccc2)=C(c2ccccc2)C(=O)N1Cc1ccccc1 | > 250 | > 250 | > 250 | > 250 | > 250 | > 250 | > 250 | > 250 | > 250 | > 250
15 | > 250 | > 250 | > 250 | > 250 | > 250 | > 250 | > 250 | > 250 | > 250 | > 250 | O=C1C(c2ccccc2)=C(c2ccccc2)C(=O)N1CCCCc1ccccc1 | > 250 | > 250 | > 250 | > 250 | > 250 | > 250 | > 250 | > 250 | > 250 | > 250
16 | – | > 250 | > 250 | > 250 | > 250 | > 250 | > 250 | > 250 | > 250 | > 250 | O=C(O)/C=C\C(=O)NCCCCc1ccccc1 | > 250 | > 250 | > 250 | > 250 | > 250 | > 250 | > 250 | > 250 | > 250 | > 250
17 | – | > 250 | > 250 | > 250 | > 250 | > 250 | > 250 | 250 (≈ 1140 µM) | 250 (≈ 1140 µM) | > 250 | O=C(O)/C=C\C(=O)NCCc1ccccc1 | > 250 | > 250 | > 250 | > 250 | > 250 | > 250 | > 250 | > 250 | > 250 | > 250
